From ChEMBL document CHEMBL4145534, “Computer-aided insights into receptor-ligand interaction for novel 5-arylhydantoin derivatives as serotonin 5-HT7 receptor agents with antidepressant activity” (Eur J Med Chem, 2018)

How the values were obtained:
[1] = biological target: T1, 5-hydroxytryptamine receptor 1A (Homo sapiens, UniProt P08908); assay: Displacement of [3H]-8-OH-DPAT from human 5HT1AR expressed in HEK293 cell membranes after 1 hr by Microbeta scintillation counting method
T1 sequence (P08908 whole entry): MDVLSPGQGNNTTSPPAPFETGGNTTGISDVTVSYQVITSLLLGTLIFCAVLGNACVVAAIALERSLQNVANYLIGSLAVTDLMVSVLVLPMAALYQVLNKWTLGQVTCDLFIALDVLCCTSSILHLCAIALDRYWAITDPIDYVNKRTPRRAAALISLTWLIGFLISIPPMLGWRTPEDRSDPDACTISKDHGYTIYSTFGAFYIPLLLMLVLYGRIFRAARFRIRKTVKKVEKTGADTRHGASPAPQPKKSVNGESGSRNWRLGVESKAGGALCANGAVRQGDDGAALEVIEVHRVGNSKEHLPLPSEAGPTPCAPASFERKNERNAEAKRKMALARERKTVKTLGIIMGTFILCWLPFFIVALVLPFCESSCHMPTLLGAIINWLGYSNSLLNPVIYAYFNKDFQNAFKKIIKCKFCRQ

Mus musculus [2] = assay: Anxiolytic-like activity in Swiss albino mouse assessed as number of punished crossings at 40 mg/kg, ip administered 60 mins prior to test and measured post 3 secs of electric shock by four-plate test (reference value: 3.8 to 4 /min); assay type: functional
Mus musculus [3] = assay: Anxiolytic-like activity in Swiss albino mouse assessed as number of punished crossings at 10 mg/kg, ip administered 60 mins prior to test and measured post 3 secs of electric shock by four-plate test (reference value: 3.8 to 4 /min); assay type: functional
Mus musculus [4] = assay: Anxiolytic-like activity in Swiss albino mouse assessed as number of punished crossings at 20 mg/kg, ip administered 60 mins prior to test and measured post 3 secs of electric shock by four-plate test (reference value: 3.8 to 4 /min); assay type: functional
Mus musculus [5] = assay: Antidepressant like activity in Swiss albino mouse assessed as immobility time at 5 mg/kg, ip administered 60 mins prior to test and measured last 4 mins of 6 mins test by forced swimming test (reference value: 159.78 to 183.56 secs); assay type: functional
Mus musculus [6] = assay: Antidepressant like activity in Swiss albino mouse assessed as immobility time at 20 mg/kg, ip administered 60 mins prior to test and measured last 4 mins of 6 mins test by forced swimming test (reference value: 159.78 to 183.56 secs); assay type: functional
[7] = biological target: T2, Adrenergic receptor alpha-1 (Rattus norvegicus, UniProt P15823+P23944+P43140); assay: Displacement of [3H]-prazosin from alpha1-adrenergic receptor in rat brain cortex after 30 mins by Microbeta scintillation counting method
T2 sequence (P15823 whole entry): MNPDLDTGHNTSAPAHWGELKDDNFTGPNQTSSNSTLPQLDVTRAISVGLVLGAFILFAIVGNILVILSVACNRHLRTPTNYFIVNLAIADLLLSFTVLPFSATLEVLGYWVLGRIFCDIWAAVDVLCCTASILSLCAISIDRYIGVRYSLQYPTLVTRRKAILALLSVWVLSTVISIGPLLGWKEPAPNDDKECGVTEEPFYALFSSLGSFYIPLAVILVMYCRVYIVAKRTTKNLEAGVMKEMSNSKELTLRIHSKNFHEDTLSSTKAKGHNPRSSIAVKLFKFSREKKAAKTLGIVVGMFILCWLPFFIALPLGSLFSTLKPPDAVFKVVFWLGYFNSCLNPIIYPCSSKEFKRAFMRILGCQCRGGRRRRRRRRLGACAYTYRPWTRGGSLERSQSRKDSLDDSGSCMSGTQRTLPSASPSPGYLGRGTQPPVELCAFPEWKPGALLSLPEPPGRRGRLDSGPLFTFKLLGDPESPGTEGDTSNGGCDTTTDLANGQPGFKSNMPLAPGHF
T2 sequence (P23944 whole entry): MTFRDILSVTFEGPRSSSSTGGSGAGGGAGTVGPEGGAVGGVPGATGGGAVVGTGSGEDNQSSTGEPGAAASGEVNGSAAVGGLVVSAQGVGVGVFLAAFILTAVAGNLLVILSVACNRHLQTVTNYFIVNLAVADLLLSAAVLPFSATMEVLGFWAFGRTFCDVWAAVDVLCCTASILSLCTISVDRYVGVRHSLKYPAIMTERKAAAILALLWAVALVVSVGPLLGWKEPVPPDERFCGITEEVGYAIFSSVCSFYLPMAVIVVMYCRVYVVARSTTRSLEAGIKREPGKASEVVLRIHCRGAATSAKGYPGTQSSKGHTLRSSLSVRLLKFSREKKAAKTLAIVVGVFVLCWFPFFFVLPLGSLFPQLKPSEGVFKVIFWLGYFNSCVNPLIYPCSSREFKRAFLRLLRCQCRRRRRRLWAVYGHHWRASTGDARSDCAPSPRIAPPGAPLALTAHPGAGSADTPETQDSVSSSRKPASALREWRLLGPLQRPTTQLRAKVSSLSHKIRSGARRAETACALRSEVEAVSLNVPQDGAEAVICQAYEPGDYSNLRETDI
T2 sequence (P43140 whole entry): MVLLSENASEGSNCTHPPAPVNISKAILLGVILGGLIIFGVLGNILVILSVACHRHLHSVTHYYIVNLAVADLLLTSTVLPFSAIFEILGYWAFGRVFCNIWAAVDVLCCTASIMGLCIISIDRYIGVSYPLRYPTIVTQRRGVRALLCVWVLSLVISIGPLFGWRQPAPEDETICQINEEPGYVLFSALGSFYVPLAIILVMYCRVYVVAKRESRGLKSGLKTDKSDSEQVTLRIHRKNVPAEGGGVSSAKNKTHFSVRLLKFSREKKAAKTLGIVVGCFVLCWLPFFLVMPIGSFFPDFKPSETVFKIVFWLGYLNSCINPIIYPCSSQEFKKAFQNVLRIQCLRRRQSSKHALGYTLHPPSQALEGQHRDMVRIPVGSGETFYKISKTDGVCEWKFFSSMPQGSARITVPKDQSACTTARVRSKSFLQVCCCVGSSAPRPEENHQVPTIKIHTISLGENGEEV

Mus musculus [8] = assay: Antidepressant like activity in Swiss albino mouse assessed as immobility time at 10 mg/kg, ip administered 60 mins prior to test and measured last 4 mins of 6 mins test by forced swimming test (reference value: 159.78 to 183.56 secs); assay type: functional
Mus musculus [9] = assay: Antidepressant like activity in Swiss albino mouse assessed as decrease in immobility time at 10 mg/kg, ip administered 60 mins prior to test and measured last 4 mins of 6 mins test by forced swimming test relative to control; assay type: functional; set-up: scale not given: the % may be the effect or the level left
Mus musculus [10] = assay: Effect on spontaneous locomotor activity in Swiss albino mouse at 10 mg/kg, ip administered 60 mins prior to test and measured for 3 to 6 mins; assay type: ADME, organism-based; details: in vivo
Method in brief: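 Male Swiss Albino mice given compound or vehicle (1% Tween 80, 10 ml/kg) i.p. 60 min before test. Each mouse placed alone in a cage for 30 min habituation. Ambulation (photobeam channel crossings) then recorded over a 3–6 min session. Means ± SEM.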

Mus musculus [11] = assay: Anxiolytic-like activity in Swiss albino mouse assessed as number of punished crossings at 5 mg/kg, ip administered 60 mins prior to test and measured post 3 secs of electric shock by four-plate test (reference value: 3.8 to 4 /min); assay type: functional

Row | Ki [1] [nM] | Ki [7] [nM] | SMILES | Activity (Mus musculus [2]) [min⁻¹] | Activity (Mus musculus [3]) [min⁻¹] | Activity (Mus musculus [4]) [min⁻¹] | Time (Mus musculus [5]) [s] | Time (Mus musculus [6]) [s] | Time (Mus musculus [8]) [s] | Activity (Mus musculus [9]) [%] | Activity (Mus musculus [10]) | Activity (Mus musculus [11]) [min⁻¹]
1 | 140 | 200 | CC1(c2ccc(Br)cc2)NC(=O)N(CC(O)CN2CCN(c3ccccc3C#N)CC2)C1=O.Cl (racemic) | 4.3 | 3.9 | 3.7 | 156.33 | 55.33 | 136.63 |  |  | 
2 | 85 | 167 | COc1ccccc1N1CCN(CC(O)CN2C(=O)NC(C)(c3ccc(Br)cc3)C2=O)CC1.Cl (racemic) |  | 3.1 | 2.2 | 184.22 | 91.13 | 179.44 | 50 | Non-Toxic | 3.1
3 | 305 | 250 | CC1(c2ccc(Cl)cc2)NC(=O)N(CC(O)CN2CCN(c3ccccc3C#N)CC2)C1=O.Cl (racemic) |  |  |  |  |  |  |  |  | 
